Results from different studies.
Each line is one published result; the experiments were not run side by side.
Cell line: T47D
Read-out: cell growth or viability

COc1ccc(C(=O)/C=C/c2cccc(Cl)c2)cc1S(N)(=O)=O  GI50 (SRB; 48 h): 2.1 µM
COc1ccc(-c2ccc(-c3ccc(C(=N)N)nc3)s2)cc1Cl  GI50 (SRB): 1.99 µM
CC[C@H](C)C(=O)O[C@H]1C[C@H](O)C=C2C=C[C@H](C)[C@H](CC[C@@H](O)C[C@@H](O)CC(=O)O)[C@H]21  IC50 (SRB; 72 h): 133 µg/mL
COc1cccc(Oc2ccccc2NC(=O)CNC(=O)c2cccc3ccccc23)c1  GI50 (SRB; 48 h): 0.138 µM
CC/C(=C(/c1ccc(OCCNC)cc1)c1ccc(B2OC(C)(C)C(C)(C)O2)cc1)c1ccccc1  IC50 (5 days): 8.73 µM
O=C1Nc2ccccc2C1=NNc1nnc2n1N=C(c1ccccc1)CS2  inhibition (SRB; 10 µM): 36%
CCCCCCCC(=O)NCC(=O)OC  inhibition (MTT; 10 µM, 48 h): 23%
O=C1C[C@@H](c2ccc(O)cc2)Oc2cc(O)cc(O)c21  IC50 (MTT; 48 h): 4.17 µM
COc1ccc(-c2ccc(-c3ccc(C(=N)N)nc3)s2)cc1  GI50 (SRB): 1.92 µM
COc1ccccc1/C=C/C(=O)c1ccc(OC)c(S(N)(=O)=O)c1  inhibition (SRB; 10 µM): 83%
CC/C(=C(\c1ccc(O)cc1)c1ccc(OCCNC)cc1)c1ccccc1  IC50 (5 days): 4.29 µM
